{"data": "Measurements of several laboratories", "target": "PAS domain-containing serine/threonine-protein kinase (PASK, Homo sapiens, UniProt Q96RG2)", "note": "Each line is one published result; the experiments were not run side by side."}
{"SMILES": "COc1cc2ncnc(Nc3ccc(Oc4ccccc4)cc3C)c2cc1OC", "test": "enzyme activity, inhibitor", "setting": "1 µM", "endpoint": "inhibition", "value": "-2%"}
{"SMILES": "CCN(CC)CCNC(=O)c1c(C)[nH]c(/C=C2\\C(=O)Nc3ccc(F)cc32)c1C", "test": "enzyme activity, inhibitor", "setting": "0.3 µM", "endpoint": "inhibition", "value": "-5%"}
{"SMILES": "Cc1ncc([N+](=O)[O-])n1C(=NO)c1ccccc1C(F)(F)F", "test": "enzyme activity, inhibitor", "setting": "10 µM", "endpoint": "inhibition", "value": "11.2%"}
{"SMILES": "Cc1ccc(NC(=O)c2ccc(C)c(C(F)(F)F)c2)cc1C#Cc1nn(C2CCC(O)CC2)c2ncnc(N)c12 (centres unmarked)", "test": "cell-free assay", "setting": "10 µM", "endpoint": "remaining signal", "value": "113%"}
{"SMILES": "O=C1NC(=O)c2cc(Nc3ccc(F)cc3)c(Nc3ccc(F)cc3)cc21", "test": "cell-free assay", "setting": "0.5 µM", "endpoint": "remaining signal", "value": "91.3%"}
{"SMILES": "O=C(Nc1cnn(-c2csc(C(=O)NC3COC3)c2)c1)Nc1c(F)cccc1Cl", "test": "enzyme activity, inhibitor", "setting": "5 µM", "endpoint": "remaining activity", "value": "99.7%"}
{"SMILES": "CC(C)(O)[C@H]1CC[C@H](Nc2ccc3ncc(-c4cccc(C(F)(F)F)c4)n3n2)CC1", "test": "enzyme activity, inhibitor", "setting": "1 µM", "endpoint": "remaining activity", "value": "92.3%"}
{"SMILES": "CNC(=O)c1cc(Oc2ccc(NC(=O)Nc3ccc(Cl)c(C(F)(F)F)c3)cc2)ccn1", "test": "enzyme activity, inhibitor", "setting": "0.3 µM", "endpoint": "inhibition", "value": "-6%"}
{"SMILES": "CC(C)(C)c1nc(-c2cccc(NS(=O)(=O)c3c(F)cccc3F)c2F)c(-c2ccnc(N)n2)s1", "test": "enzyme activity, inhibitor, radiometric", "setting": "1 µM", "endpoint": "remaining activity", "value": "98%"}
{"SMILES": "O=C1Nc2ccc(Cl)cc2C1=Cc1cc(Cl)c(O)c(Cl)c1", "test": "cell-free assay", "setting": "0.5 µM", "endpoint": "remaining signal", "value": "70%"}
{"SMILES": "Cc1cnc(NC2CCOCC2)nc1-n1cnc(C(=O)NC(CN)c2cc(F)cc(Cl)c2)c1 (centres unmarked)", "test": "enzyme activity, inhibitor, radiometric", "setting": "1 µM", "endpoint": "remaining activity", "value": "96%"}
{"SMILES": "CC/C(=N\\NC(=O)NCc1cccc(O)c1)c1ccc(O)c(C)c1O", "test": "enzyme activity, inhibitor", "setting": "0.1 µM", "endpoint": "inhibition", "value": "-0.2%"}
{"SMILES": "Cc1ccc(Nc2nccc(N(C)c3ccc4c(C)n(C)nc4c3)n2)cc1S(N)(=O)=O", "test": "enzyme activity, inhibitor", "setting": "10 µM", "endpoint": "inhibition", "value": "1%"}
{"SMILES": "COc1cc(Cl)c(C(=O)N[C@@H](CN[C@H]2CC[C@@H](N)CC2)Cc2ccc(C#N)cc2)cc1-c1ccc(CN[C@H](C)c2ccc(C)cc2)o1", "test": "enzyme activity, inhibitor", "setting": "1 µM", "endpoint": "remaining activity", "value": "72%"}
